Calls of active or inactive are those of the source. The rule behind the calls is not given here.
Legend:
Histone deacetylase 2 [1] = molecular target: T1, Histone deacetylase 2 (Homo sapiens, UniProt Q92769)
Histone deacetylase 1 [2] = molecular target: T2, Histone deacetylase 1 (Homo sapiens, UniProt Q13547); test: Inhibition of C-terminal FLAG/His-tagged full length recombinant human HDAC1 expressed in baculovirus infected Sf9 insect cells using HDAC substrate 3 after 30 mins by fluorescence assay
T2 sequence (Q13547 whole entry): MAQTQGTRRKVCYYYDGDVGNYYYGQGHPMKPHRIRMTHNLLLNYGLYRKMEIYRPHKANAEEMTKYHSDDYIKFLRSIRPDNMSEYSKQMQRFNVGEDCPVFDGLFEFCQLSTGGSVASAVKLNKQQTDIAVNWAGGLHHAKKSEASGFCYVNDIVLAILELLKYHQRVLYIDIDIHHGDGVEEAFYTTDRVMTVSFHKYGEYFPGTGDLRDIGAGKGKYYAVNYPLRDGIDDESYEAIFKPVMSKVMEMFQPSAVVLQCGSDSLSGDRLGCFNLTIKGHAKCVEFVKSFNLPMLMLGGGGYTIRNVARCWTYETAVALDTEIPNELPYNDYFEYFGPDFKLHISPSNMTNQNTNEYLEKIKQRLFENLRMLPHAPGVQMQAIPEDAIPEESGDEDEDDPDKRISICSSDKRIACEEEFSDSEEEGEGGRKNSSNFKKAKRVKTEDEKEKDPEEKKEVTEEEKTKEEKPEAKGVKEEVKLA
Procedure, shortened: (§1)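 Fluorogenic deacetylation was run at 37 °C for 30 min in HEPES pH 7.5 buffer with NaCl, KCl, Tween 20, TCEP and BSA. Enzyme and substrate were: HDAC1 10 ng, HDAC2 5 ng or HDAC3 2 ng with 10 µM substrate 3; HDAC8 10 ng with 2 µM class 2a substrate 1. Compound ran at 0.001–10000 nM. Developer was added for 20 min at RT and fluorescence read at Ex360/Em460.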

[3] = Apparent permeability of the compound; format: ADME; conditions: not told
Histone deacetylase 1 [4] = molecular target: T2, Histone deacetylase 1; test: Binding affinity to HDAC1 in human CD34positive cell-derived erythroid progenitor cells up to 3 uM by tetrazine-PEG4-biotin-based SDS-PAGE/immunoblot analysis
Histone deacetylase 1 [5] = molecular target: T2, Histone deacetylase 1; test: Competitive binding affinity to HDAC1 in human CD34positive cell-derived erythroid progenitor cells in presence of largazole thiol by tetrazine-PEG4-biotin-based SDS-PAGE/immunoblot analysis
Procedure, shortened: (§2)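 Mobilized peripheral blood CD34+ cells were expanded 7 days with CC100 cytokines, then 4 days in erythroid medium (SCF, IL-3, EPO, dexamethasone, β-estradiol). Cells got DMSO or 1–100 nM inhibitor (37 °C, 2 h or 24 h), then 3 μM TCO largazole thiol for 10 min. Lysates were clicked with 50 μM tetrazine-PEG4-biotin, pulled down on streptavidin and immunoblotted for HDAC1/2. Occupancy versus vehicle gave OC50 by sigmoidal fit.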

[6] = molecular target: Histone deacetylase 3 (Homo sapiens) (UniProt O15379); test: Binding affinity to HDAC3 in human CD34positive cell-derived erythroid progenitor cells by tetrazine-PEG4-biotin-based SDS-PAGE/immunoblot analysis
Histone deacetylase 3 (Homo sapiens), sequence (O15379 whole entry): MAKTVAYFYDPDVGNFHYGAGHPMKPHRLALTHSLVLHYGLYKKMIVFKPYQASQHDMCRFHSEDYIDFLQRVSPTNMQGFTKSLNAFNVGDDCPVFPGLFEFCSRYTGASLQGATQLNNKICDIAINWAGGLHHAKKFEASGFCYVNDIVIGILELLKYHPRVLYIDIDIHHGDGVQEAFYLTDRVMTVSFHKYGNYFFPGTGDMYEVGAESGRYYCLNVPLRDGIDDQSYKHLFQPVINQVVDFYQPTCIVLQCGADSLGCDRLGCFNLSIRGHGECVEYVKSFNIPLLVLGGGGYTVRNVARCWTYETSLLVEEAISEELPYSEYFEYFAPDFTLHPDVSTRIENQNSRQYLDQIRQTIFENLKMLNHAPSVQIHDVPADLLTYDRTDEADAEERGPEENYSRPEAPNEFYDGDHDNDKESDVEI

Histone deacetylase 2 [7] = molecular target: T1, Histone deacetylase 2; test: Binding affinity to HDAC2 in human CD34positive cell-derived erythroid progenitor cells measured up to 120 mins by tetrazine-PEG4-biotin-based SDS-PAGE/immunoblot analysis
Histone deacetylase 2 [8] = molecular target: T1, Histone deacetylase 2; test: Competitive binding affinity to HDAC2 in human CD34positive cell-derived erythroid progenitor cells in presence of largazole thiol by tetrazine-PEG4-biotin-based SDS-PAGE/immunoblot analysis
Procedure, shortened: as §2

[9] = molecular target: Histone deacetylase 3/Nuclear receptor corepressor 2 (HDAC3/NCoR2) (Homo sapiens, UniProt O15379); test: Inhibition of C-terminal His-tagged full length recombinant human HDAC3/N-terminal GST-tagged NCOR2 (395 to 489 residues) expressed in baculovirus infected Sf9 insect cells using HDAC substrate 3 after 30 mins by fluorescence assay
Histone deacetylase 3/Nuclear receptor corepressor 2 (HDAC3/NCoR2), sequence (O15379 whole entry, the tested form may be a part): as the sequence (O15379 whole entry) above
Histone deacetylase 3/Nuclear receptor corepressor 2 (HDAC3/NCoR2), sequence (Q9Y618 whole entry, further chain, the tested form may be a part): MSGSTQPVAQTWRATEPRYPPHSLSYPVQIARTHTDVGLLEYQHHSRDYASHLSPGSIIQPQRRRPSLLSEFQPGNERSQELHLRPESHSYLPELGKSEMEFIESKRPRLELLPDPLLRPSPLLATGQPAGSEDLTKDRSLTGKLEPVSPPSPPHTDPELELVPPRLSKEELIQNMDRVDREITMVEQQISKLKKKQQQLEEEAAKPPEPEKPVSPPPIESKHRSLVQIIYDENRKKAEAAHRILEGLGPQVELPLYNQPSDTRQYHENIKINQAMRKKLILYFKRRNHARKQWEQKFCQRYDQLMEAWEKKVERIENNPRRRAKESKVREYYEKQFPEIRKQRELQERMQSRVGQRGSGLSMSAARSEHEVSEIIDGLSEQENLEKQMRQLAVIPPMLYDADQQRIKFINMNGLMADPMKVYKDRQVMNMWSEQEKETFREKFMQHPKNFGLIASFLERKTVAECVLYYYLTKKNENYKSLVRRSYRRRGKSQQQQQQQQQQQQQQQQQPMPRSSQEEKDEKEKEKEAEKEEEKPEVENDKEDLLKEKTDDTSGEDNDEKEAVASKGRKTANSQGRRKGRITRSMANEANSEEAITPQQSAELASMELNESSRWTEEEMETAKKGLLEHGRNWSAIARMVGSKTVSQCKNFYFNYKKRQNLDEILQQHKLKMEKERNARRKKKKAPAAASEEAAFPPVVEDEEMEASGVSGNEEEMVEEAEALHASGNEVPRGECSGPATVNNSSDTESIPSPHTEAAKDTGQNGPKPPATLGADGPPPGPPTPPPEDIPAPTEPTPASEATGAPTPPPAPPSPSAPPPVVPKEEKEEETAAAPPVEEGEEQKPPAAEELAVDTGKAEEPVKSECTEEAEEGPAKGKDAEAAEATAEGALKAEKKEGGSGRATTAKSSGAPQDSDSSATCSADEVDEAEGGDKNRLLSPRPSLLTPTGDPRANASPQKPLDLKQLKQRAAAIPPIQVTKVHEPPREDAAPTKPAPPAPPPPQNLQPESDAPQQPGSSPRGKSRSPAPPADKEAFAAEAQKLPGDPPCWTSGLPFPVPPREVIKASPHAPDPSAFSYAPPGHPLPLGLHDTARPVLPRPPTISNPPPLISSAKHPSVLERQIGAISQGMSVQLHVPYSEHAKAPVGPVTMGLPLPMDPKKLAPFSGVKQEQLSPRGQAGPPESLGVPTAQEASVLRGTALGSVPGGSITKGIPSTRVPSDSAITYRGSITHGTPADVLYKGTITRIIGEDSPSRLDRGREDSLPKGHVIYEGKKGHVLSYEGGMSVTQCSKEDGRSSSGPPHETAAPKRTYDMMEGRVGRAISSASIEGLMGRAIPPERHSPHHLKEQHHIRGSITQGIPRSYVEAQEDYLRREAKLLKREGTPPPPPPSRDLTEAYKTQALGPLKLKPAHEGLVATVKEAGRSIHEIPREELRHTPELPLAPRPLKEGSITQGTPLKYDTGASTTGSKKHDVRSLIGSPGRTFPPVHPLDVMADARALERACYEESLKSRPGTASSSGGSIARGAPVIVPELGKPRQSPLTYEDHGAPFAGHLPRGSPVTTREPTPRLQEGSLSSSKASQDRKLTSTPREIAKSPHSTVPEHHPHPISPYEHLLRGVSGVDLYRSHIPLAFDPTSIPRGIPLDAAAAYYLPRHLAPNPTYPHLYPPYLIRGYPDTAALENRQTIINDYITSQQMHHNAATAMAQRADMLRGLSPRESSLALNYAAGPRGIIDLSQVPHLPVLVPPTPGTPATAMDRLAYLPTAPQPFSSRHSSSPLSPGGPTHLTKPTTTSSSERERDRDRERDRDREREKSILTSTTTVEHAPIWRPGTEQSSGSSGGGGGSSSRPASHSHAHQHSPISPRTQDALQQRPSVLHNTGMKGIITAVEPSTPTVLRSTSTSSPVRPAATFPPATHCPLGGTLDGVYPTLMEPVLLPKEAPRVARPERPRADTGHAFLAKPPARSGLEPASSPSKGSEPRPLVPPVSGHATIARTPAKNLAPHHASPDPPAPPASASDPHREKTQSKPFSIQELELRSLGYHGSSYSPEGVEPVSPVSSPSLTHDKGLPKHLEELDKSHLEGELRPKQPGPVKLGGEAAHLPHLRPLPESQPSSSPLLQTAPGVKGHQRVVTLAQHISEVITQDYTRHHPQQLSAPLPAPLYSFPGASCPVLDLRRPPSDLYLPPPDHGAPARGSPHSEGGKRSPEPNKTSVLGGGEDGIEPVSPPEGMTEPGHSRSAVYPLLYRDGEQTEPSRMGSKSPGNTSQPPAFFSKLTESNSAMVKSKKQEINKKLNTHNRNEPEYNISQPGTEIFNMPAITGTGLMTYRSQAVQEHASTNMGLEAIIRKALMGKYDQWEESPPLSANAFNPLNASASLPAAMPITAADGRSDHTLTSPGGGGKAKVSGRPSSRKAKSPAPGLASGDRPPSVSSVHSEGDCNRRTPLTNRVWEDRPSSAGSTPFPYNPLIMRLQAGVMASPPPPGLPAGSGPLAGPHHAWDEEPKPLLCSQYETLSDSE
Procedure, shortened: as §1

Histone deacetylase 2 [10] = molecular target: T1, Histone deacetylase 2; test: Binding affinity to HDAC2 in human CD34positive cell-derived erythroid progenitor cells up to 3 uM by tetrazine-PEG4-biotin-based SDS-PAGE/immunoblot analysis
Histone deacetylase 2 [11] = molecular target: T1, Histone deacetylase 2; test: Inhibition of C-terminal FLAG or His-tagged full length recombinant human HDAC2 expressed in baculovirus infected Sf9 insect cells using HDAC substrate 3 after 30 mins by fluorescence assay
Procedure, shortened: as §1

Histone deacetylase 1 [12] = molecular target: T2, Histone deacetylase 1; test: Binding affinity to HDAC1 in human CD34positive cell-derived erythroid progenitor cells measured up to 120 mins by tetrazine-PEG4-biotin-based SDS-PAGE/immunoblot analysis
Histone deacetylase 8 = molecular target: T3, Histone deacetylase 8 (Homo sapiens, UniProt Q9BY41); test: Inhibition of C-terminal His-tagged full length recombinant human HDAC8 expressed in baculovirus infected Sf9 insect cells using HDAC class 2a substrate 1 after 30 mins by fluorescence assay
T3 sequence (Q9BY41 whole entry): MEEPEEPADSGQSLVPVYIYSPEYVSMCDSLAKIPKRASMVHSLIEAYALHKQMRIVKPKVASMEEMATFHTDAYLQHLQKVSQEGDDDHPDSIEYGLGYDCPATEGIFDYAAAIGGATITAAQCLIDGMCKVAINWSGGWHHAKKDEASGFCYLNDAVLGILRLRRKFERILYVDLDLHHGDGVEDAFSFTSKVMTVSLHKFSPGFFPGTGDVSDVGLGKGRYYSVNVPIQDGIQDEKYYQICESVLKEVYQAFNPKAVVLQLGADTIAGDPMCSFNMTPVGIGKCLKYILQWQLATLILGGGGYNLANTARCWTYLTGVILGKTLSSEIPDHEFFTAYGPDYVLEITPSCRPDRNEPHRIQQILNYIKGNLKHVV
Procedure, shortened: as §1

T1 sequence (Q92769 whole entry): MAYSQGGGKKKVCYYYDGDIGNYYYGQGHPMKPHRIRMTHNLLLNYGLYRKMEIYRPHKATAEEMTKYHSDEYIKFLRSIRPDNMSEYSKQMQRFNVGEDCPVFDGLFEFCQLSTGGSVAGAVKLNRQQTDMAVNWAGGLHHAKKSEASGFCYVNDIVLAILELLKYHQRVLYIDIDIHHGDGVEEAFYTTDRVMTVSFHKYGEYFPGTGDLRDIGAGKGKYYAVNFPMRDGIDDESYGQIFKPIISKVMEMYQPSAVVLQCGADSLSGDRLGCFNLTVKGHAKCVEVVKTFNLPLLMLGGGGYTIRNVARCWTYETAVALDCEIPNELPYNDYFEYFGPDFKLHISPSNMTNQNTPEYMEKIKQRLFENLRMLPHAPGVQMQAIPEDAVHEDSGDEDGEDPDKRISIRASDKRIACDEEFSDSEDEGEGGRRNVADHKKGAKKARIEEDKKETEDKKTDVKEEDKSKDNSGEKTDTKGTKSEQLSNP

| Compound | Occ50 (Histone deacetylase 2 [1]) | IC50 (Histone deacetylase 1 [2]) | Papp [3] | Activity (Histone deacetylase 1 [4]) | Activity (Histone deacetylase 1 [5]) | Activity [6] | Activity (Histone deacetylase 2 [7]) | Activity (Histone deacetylase 2 [8]) | IC50 [9] | Activity (Histone deacetylase 2 [10]) | IC50 (Histone deacetylase 2 [11]) | Activity (Histone deacetylase 1 [12]) | IC50 (Histone deacetylase 8) |
| --- | --- | --- | --- | --- | --- | --- | --- | --- | --- | --- | --- | --- | --- |
| O=C(/C=C/c1ccc(CN(CCO)CCc2c[nH]c3ccccc23)cc1)NO | 3 nM | – | – | – | – | – | – | – | – | – | – | – | – |
| C[C@@]12CSC(=N1)c1csc(n1)CNC(=O)C[C@@H](/C=C/CCS)OC(=O)[C@H](CCCCNC(=O)O[C@@H]1CC/C=C/CCC1)NC2=O | – | 1.9 nM | 3.23 ×10⁻⁶ cm/s | Active | Active | inactive | Active | Active | 1.1 nM | Active | 6.6 nM | Active | 1110 nM |

Reference: ChEMBL document CHEMBL4261489, “Quantitative measurement of intracellular HDAC1/2 drug occupancy using a trans-cyclooctene largazole thiol probe” (Medchemcomm, 2017)
